From ChEMBL document CHEMBL1136734, “Discovery of tyrosine-based potent and selective melanocortin-1 receptor small-molecule agonists with anti-inflammatory properties” (J Med Chem, 2003)
The source made the active and inactive calls. The calls are words filed in the database; no cut-off is given here.

Key:
[1] = molecular target: T1, Melanocyte-stimulating hormone receptor (Homo sapiens, UniProt Q01726); assay: In vitro effective concentration towards human Melanocortin 1 receptor (MC1R) in SPA-based cAMP assay in melanoma cells; assay type: cell-based
Target sequence in this assay (Q01726 whole entry): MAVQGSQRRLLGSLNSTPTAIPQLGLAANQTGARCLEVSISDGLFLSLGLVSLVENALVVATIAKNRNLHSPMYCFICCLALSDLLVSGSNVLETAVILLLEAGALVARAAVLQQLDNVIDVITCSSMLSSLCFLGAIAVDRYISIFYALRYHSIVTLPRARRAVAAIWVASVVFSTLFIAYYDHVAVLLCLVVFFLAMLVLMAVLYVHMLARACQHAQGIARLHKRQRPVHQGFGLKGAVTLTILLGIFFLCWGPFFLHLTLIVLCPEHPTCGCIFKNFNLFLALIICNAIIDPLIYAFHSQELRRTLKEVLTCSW

[2] = molecular target: T1, Melanocyte-stimulating hormone receptor; assay: In vitro inhibitory concentration against human Melanocortin 1 receptor (MC1R)
Target sequence in this assay (Q01726 whole entry): as above

Melanocortin receptor 3 [3] = molecular target: T2, Melanocortin receptor 3 (Homo sapiens, UniProt P41968); assay: In vitro effective concentration towards human Melanocortin 3 receptor (MC3R) was determined by a SPA-based cAMP assay in melanoma cells; assay type: cell-based
T2 sequence (P41968 whole entry): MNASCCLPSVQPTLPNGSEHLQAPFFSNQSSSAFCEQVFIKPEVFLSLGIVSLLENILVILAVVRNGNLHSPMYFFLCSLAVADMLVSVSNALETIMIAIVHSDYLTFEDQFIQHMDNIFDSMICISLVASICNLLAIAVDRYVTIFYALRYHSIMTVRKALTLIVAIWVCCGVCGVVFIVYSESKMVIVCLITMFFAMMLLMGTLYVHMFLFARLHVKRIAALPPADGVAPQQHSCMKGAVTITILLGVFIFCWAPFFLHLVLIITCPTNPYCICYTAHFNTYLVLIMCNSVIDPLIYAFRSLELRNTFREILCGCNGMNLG

Melanocortin receptor 3 [4] = molecular target: T2, Melanocortin receptor 3; assay: In vitro intrinsic activity against human Melanocortin 3 receptor (MC3R)
Melanocortin receptor 5 [5] = molecular target: T3, Melanocortin receptor 5 (Homo sapiens, UniProt P33032); assay: In vitro intrinsic activity against human Melanocortin 5 receptor (MC5R)
T3 sequence (P33032 whole entry): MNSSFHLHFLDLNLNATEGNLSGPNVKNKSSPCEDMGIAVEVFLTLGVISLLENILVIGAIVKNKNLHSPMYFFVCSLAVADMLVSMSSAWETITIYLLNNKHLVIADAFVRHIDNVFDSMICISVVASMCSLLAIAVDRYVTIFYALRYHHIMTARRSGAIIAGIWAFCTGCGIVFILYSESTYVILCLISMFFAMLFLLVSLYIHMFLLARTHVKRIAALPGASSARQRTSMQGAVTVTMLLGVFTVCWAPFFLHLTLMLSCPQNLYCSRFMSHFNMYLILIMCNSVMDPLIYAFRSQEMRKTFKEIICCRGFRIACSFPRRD
Summary of the method: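 A SPA-based cAMP assay was run in CHO cells overexpressing human MC-5R. EC50 and intrinsic activity (%) are given ± SEM.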

[6] = molecular target: T1, Melanocyte-stimulating hormone receptor; assay: In vitro intrinsic activity against human Melanocortin 1 receptor (MC1R)
Target sequence in this assay (Q01726 whole entry, looked up): as the sequence (Q01726 whole entry) above

Melanocortin receptor 4 [7] = molecular target: T4, Melanocortin receptor 4 (Homo sapiens, UniProt P32245); assay: In vitro intrinsic activity against human Melanocortin 4 receptor (MC4R)
T4 sequence (P32245 whole entry): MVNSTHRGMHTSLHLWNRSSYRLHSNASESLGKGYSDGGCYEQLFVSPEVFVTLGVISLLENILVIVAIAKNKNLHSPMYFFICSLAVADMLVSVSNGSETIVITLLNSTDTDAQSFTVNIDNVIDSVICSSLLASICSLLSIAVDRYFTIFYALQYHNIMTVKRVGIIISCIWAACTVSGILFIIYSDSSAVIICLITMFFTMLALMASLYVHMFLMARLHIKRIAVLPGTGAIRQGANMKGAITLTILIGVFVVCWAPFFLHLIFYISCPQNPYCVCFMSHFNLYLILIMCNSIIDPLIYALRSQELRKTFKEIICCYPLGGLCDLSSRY

Melanocortin receptor 4 [8] = molecular target: T4, Melanocortin receptor 4; assay: In vitro effective concentration towards human Melanocortin 4 receptor (MC4R) was determined by a SPA-based cAMP assay in melanoma cells; assay type: cell-based
Melanocortin receptor 5 [9] = molecular target: T3, Melanocortin receptor 5; assay: In vitro effective concentration towards human Melanocortin 5 receptor (MC5R) was determined by a SPA-based cAMP assay in melanoma cells; assay type: cell-based
Melanocortin receptor 3 [10] = molecular target: T2, Melanocortin receptor 3; assay: In vitro effective concentration towards human Melanocortin-3 receptor (MC3R) was determined by a SPA-based cAMP assay in melanoma cells; assay type: cell-based
[11] = MRT value was determined by intravenous administration of 6.8 umol/kg dose in mice; assay type: ADME, organism-based; settings: mouse, in vivo
Summary of the method: (§1)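 Balb/c mice (n = 3) given a single intravenous dose of 6.8 μmol/kg in 50:50 PEG400–water, with plasma pharmacokinetic parameters derived from the concentration–time profile.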

Melanocortin receptor 3 [12] = molecular target: T2, Melanocortin receptor 3; assay: In vitro inhibitory concentration against human Melanocortin 3 receptor (MC3R)
[13] = Vss value was determined by intravenous administration of 6.8 umol/kg dose in mice; assay type: ADME, organism-based; settings: mouse, in vivo, read-out: Vss; summary of the method: as §1
[14] = Half life by intravenous administration of 6.8 umol/kg dose in mice; assay type: ADME, organism-based; settings: mouse, in vivo; summary of the method: as §1
[15] = Cmax value was evaluated in mice by intravenous administration of 6.8 umol/kg dose; assay type: ADME, organism-based; design: dose 6.8 umol/kg, route intravenous; settings: mouse, in vivo; summary of the method: as §1
[16] = Cl value was determined by intravenous administration of 6.8 umol/kg dose in mice; assay type: ADME, organism-based; settings: mouse, in vivo; summary of the method: as §1

SMILES | EC50 [1] | IC50 [2] | Intrinsic activity (Melanocortin receptor 3 [4]) | Intrinsic activity (Melanocortin receptor 5 [5]) | Intrinsic activity [6] | Intrinsic activity (Melanocortin receptor 4 [7]) | EC50 (Melanocortin receptor 4 [8]) | EC50 (Melanocortin receptor 5 [9]) | other results
CCCC(=O)C1(c2ccccc2)CCN(C(=O)[C@@H](Cc2ccc(OC)cc2)NC(=O)CCc2c[nH]cn2)CC1 |  |  | 85% | 32% | 97% | 92% |  |  | 
CCCC(=O)C1(c2ccccc2)CCN(C(=O)[C@@H](Cc2ccc(OC)cc2)NC(=O)[C@H](N)Cc2c[nH]cn2)CC1 |  |  | 98% | 40% | 93% | 103% |  |  | 
CCCC(=O)C1(c2ccccc2)CCN(C(=O)[C@@H](Cc2ccc(OC)cc2)NC(=O)[C@@H](N)Cc2cncn2C)CC1 | 28 nM | 120 nM | 2.1% | 15% | 92% | 39% | 2600 nM | 4400 nM | MRT [11]: 1.2 h; NA (Melanocortin receptor 3 [12]): inactive; Vd [13]: 8.2 L/kg; half-life [14]: 1.5 h; Cmax [15]: 2200 nM; clearance [16]: 110 mL/min/kg
CCCC(=O)C1(c2ccccc2)CCN(C(=O)[C@@H](Cc2ccc(OC)cc2)NC(=O)[C@@H](N)Cc2c[nH]cn2)CC1 |  |  |  |  | 67% |  |  |  | 
COc1ccc(C[C@@H](NC(=O)[C@H]2Cc3ccccc3CN2)C(=O)N2CCC3(CC2)CN(S(C)(=O)=O)c2ccccc23)cc1 | 220 nM |  |  |  | 80% | 95% | 40 nM |  | 
CCCC(=O)C1(c2ccccc2)CCN(C(=O)[C@@H](Cc2ccc(OC)cc2)NC(=O)[C@H](N)Cc2cncn2C)CC1 | 510 nM | 1500 nM |  |  | 34% |  |  |  | 

Now from value to molecule, other results behind:

EC50 [1] | IC50 [2] | Intrinsic activity (Melanocortin receptor 3 [4]) | Intrinsic activity (Melanocortin receptor 5 [5]) | Intrinsic activity [6] | Intrinsic activity (Melanocortin receptor 4 [7]) | EC50 (Melanocortin receptor 4 [8]) | EC50 (Melanocortin receptor 5 [9]) | SMILES | other results
400 nM | 1300 nM |  |  |  |  |  |  | CCCC(=O)C1(c2ccccc2)CCN(C(=O)[C@@H](Cc2ccc(OC)cc2)NC(=O)[C@@H](N)Cc2cnc[nH]2)CC1 | 
0.35 nM | 5.1 nM | 90% | 90% | 96% | 96% | 23 nM | 3900 nM | CCCC(=O)C1(c2ccccc2)CCN(C(=O)[C@@H](Cc2ccc(OC)cc2)NC(=O)[C@@H](Cc2c[nH]cn2)NC(C)=O)CC1 | EC50 (Melanocortin receptor 3 [3]): 2200 nM
2.5 nM | 18 nM |  |  |  |  | 840 nM | 9400 nM | CCCC(=O)C1(c2ccccc2)CCN(C(=O)[C@@H](Cc2ccc(OC)cc2)NC(=O)CCc2cnc[nH]2)CC1 | EC50 (Melanocortin receptor 3 [3]): 7000 nM
3.8 nM | 5.5 nM |  |  |  |  | 77 nM | 2700 nM | CCCC(=O)C1(c2ccccc2)CCN(C(=O)[C@@H](Cc2ccc(OC)cc2)NC(=O)[C@H](O)Cc2cnc[nH]2)CC1 | EC50 (Melanocortin receptor 3 [10]): 3900 nM
 |  | 85% | 20% | 90% | 95% |  |  | CCCC(=O)C1(c2ccccc2)CCN(C(=O)[C@@H](Cc2ccc(OC)cc2)NC(=O)[C@H](O)Cc2c[nH]cn2)CC1 | 
1.5 nM | 32 nM |  |  |  |  | 630 nM | 10000 nM | CCCC(=O)C1(c2ccccc2)CCN(C(=O)[C@@H](Cc2ccc(OC)cc2)NC(=O)[C@H](N)Cc2cnc[nH]2)CC1 | EC50 (Melanocortin receptor 3 [3]): 1700 nM
 |  | 100% | 65% | 98% | 95% |  |  | CCCC(=O)C1(c2ccccc2)CCN(C(=O)[C@@H](Cc2ccc(OC)cc2)NC(=O)[C@@H](Cc2c[nH]cn2)NC(=O)c2ccccc2)CC1 | 
0.19 nM | 3.1 nM |  |  |  |  | 2.9 nM | 2100 nM | CCCC(=O)C1(c2ccccc2)CCN(C(=O)[C@@H](Cc2ccc(OC)cc2)NC(=O)[C@@H](Cc2cnc[nH]2)NC(=O)c2ccccc2)CC1 | EC50 (Melanocortin receptor 3 [3]): 250 nM
